According to ChEMBL document CHEMBL4706666, “Targeting Cysteine Located Outside the Active Site: An Effective Strategy for Covalent ALKi Design” (J Med Chem, 2021):
Activity calls are given as the source filed them. No cut-off for these calls is given here.

Assays:
[1] = biological target: T1, ALK tyrosine kinase receptor (Homo sapiens, UniProt Q9UM73); experiment: Inhibition of N-terminal GST tagged human ALK cytoplasmic domain (1058 to 1620 residues) expressed in Sf21 cells at 200 nM incubated for 10 mins by mobility shift assay
Target sequence in this assay (Q9UM73 19-1620 limits assumed): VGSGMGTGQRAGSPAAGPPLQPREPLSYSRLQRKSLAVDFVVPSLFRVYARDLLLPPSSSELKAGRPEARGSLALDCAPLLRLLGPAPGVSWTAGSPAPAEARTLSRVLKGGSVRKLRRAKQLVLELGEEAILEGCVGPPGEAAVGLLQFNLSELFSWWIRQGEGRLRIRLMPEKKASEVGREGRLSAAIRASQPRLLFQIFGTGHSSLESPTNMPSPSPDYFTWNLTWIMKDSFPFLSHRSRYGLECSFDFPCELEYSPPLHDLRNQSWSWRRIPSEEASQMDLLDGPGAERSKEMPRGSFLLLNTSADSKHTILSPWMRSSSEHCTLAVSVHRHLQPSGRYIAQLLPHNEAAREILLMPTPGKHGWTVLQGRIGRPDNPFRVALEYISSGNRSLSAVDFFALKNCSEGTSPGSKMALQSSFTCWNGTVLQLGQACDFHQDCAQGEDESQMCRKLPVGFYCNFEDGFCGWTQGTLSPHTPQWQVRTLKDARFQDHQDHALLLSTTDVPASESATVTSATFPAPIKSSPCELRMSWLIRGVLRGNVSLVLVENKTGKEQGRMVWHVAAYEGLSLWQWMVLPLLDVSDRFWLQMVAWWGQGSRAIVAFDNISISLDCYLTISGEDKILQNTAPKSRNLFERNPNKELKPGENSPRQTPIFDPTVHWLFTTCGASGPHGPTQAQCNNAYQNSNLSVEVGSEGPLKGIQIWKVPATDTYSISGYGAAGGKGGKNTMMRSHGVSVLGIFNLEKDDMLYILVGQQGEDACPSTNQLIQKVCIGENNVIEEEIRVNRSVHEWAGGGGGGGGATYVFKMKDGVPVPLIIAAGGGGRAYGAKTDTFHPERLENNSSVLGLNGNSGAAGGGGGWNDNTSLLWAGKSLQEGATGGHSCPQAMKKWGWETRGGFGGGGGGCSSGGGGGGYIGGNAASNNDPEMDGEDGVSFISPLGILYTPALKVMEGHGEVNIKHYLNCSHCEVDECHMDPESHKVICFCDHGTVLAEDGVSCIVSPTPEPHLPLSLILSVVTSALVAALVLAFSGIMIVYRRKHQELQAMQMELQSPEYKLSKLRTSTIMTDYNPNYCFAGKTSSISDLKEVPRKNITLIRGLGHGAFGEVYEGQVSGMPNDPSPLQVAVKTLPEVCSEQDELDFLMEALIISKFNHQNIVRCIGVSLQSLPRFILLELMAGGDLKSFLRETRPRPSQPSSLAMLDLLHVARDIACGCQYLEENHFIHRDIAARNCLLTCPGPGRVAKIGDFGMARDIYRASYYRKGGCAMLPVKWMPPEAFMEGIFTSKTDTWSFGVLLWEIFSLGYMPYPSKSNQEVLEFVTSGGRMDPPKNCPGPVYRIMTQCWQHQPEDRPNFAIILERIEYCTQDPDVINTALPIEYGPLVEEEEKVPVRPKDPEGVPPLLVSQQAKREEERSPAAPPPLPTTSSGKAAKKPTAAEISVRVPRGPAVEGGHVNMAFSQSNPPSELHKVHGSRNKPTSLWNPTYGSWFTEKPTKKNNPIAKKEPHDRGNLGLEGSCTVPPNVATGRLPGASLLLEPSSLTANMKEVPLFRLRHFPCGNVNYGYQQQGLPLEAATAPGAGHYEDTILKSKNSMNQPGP

NCI-H3122 [2] = experiment: Antiproliferative activity against human NCI-H3122 cells assessed as reduction in cell viability incubated for 72 hrs by MTT assay; details: NCI-H3122, 72 h
L02 = experiment: Antiproliferative activity against human L02 cells assessed as reduction in cell viability at 5 uM incubated for 72 hrs by MTT assay relative to Ceritinib; format: cell-based; details: l02, 72 h
Procedure, shortened: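 Normal human liver LO2 cells were grown at 37 °C, 5% CO₂ with 10% FBS and seeded at 2−5 × 10³ per well for 24 h. Compound was added at 5 μM for 72 h, followed by MTT for 1−4 h and absorbance read at 450 nm. Inhibition rate was taken from OD.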

[3] = biological target: T1, ALK tyrosine kinase receptor; experiment: Inhibition of N-terminal GST tagged human ALK cytoplasmic domain (1058 to 1620 residues) expressed in Sf21 cells at 20 nM incubated for 10 mins by mobility shift assay
Target sequence in this assay (Q9UM73 19-1620 limits assumed): as above

[4] = biological target: T1, ALK tyrosine kinase receptor; experiment: Inhibition of ALK phosphorylation in human NCI-H3122 cells at 10 to 500 nM incubated for 24 hrs by western blot analysis; format: cell-based; details: dose 10-500 nM
Procedure, shortened: (§1)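 H3122 cells were exposed for 24 h at 37 °C to 0, 10, 50, 200 or 500 nM, then lysed in RIPA buffer with protease/phosphatase inhibitors and 1 mM PMSF. Protein was BCA-normalized and run on SDS−PAGE to PVDF. Primary antibodies were applied overnight at 4 °C in 5% BSA/TBST, then HRP secondary (1/5000, 1 h). Detection was by chemiluminescence.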
Target sequence in this assay (Q9UM73 19-1620 limits assumed): as above

[5] = Tmax in Sprague-Dawley rat at […] measured upto 24 hrs by LC-MS/MS analysis; format: ADME, organism-based; details: in vivo
[6] = Oral bioavailability in Sprague-Dawley rat at 10 mg/kg measured upto 24 hrs by LC-MS/MS analysis; format: ADME, organism-based; details: in vivo
Procedure, shortened: (§2)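 Male SD rats (200−220 g, n = 3 per group) received 1 mg/kg iv in 5% DMA/10% Solutol HS 15/85% saline, or 10 mg/kg orally in 0.5% CMC-Na. Jugular-vein blood was drawn to 24 h, and plasma was kept at −80 °C. Plasma levels were quantified by LC−MS/MS (LLOQ 1 ng/mL), and parameters were derived by noncompartmental analysis.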

[7] = Cmax in Sprague-Dawley rat at […] measured upto 24 hrs by LC-MS/MS analysis; format: ADME, organism-based; set-up: route intravenous, dose 1 mg/kg, time <=24; details: in vivo
[8] = biological target: Fibroblast growth factor receptor 2 (Homo sapiens, UniProt P21802); experiment: Inhibition of FGFR2 (unknown origin)
[9] = biological target: T2, Receptor-type tyrosine-protein kinase FLT3 (Homo sapiens, UniProt P36888); experiment: Inhibition of FLT3 (unknown origin)
T2 sequence (P36888 whole entry): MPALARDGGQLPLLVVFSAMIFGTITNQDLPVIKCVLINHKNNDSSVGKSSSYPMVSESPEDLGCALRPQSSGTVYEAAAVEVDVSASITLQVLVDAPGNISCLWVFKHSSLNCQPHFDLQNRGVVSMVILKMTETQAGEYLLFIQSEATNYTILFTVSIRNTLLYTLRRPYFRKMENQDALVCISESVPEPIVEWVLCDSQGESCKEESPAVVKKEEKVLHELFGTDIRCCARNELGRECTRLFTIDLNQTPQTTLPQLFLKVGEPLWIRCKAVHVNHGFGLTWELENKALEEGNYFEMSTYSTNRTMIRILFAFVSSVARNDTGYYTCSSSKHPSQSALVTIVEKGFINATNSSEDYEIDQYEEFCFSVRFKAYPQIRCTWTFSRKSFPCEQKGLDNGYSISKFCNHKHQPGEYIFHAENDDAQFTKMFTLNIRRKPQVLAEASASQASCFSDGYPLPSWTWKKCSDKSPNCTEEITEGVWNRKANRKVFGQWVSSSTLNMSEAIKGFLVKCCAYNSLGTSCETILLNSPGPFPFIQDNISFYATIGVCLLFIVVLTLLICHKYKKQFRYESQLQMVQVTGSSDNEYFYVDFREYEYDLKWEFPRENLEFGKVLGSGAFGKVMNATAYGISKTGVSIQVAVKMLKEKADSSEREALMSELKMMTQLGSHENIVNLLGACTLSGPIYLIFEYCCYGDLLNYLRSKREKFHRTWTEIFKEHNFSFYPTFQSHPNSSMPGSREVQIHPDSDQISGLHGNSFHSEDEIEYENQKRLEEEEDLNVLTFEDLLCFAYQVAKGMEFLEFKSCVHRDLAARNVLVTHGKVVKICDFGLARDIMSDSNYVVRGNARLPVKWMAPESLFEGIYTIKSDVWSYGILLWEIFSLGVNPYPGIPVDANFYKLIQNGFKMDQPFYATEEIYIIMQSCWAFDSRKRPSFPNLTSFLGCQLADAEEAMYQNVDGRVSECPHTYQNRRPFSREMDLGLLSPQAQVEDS

[10] = biological target: T1, ALK tyrosine kinase receptor; experiment: Covalent inhibition of N-terminal GST tagged human ALK cytoplasmic domain (1058 to 1620 residues) expressed in Sf21 cells in presence of high ATP levels
Target sequence in this assay (Q9UM73 whole entry, the tested form may be a part): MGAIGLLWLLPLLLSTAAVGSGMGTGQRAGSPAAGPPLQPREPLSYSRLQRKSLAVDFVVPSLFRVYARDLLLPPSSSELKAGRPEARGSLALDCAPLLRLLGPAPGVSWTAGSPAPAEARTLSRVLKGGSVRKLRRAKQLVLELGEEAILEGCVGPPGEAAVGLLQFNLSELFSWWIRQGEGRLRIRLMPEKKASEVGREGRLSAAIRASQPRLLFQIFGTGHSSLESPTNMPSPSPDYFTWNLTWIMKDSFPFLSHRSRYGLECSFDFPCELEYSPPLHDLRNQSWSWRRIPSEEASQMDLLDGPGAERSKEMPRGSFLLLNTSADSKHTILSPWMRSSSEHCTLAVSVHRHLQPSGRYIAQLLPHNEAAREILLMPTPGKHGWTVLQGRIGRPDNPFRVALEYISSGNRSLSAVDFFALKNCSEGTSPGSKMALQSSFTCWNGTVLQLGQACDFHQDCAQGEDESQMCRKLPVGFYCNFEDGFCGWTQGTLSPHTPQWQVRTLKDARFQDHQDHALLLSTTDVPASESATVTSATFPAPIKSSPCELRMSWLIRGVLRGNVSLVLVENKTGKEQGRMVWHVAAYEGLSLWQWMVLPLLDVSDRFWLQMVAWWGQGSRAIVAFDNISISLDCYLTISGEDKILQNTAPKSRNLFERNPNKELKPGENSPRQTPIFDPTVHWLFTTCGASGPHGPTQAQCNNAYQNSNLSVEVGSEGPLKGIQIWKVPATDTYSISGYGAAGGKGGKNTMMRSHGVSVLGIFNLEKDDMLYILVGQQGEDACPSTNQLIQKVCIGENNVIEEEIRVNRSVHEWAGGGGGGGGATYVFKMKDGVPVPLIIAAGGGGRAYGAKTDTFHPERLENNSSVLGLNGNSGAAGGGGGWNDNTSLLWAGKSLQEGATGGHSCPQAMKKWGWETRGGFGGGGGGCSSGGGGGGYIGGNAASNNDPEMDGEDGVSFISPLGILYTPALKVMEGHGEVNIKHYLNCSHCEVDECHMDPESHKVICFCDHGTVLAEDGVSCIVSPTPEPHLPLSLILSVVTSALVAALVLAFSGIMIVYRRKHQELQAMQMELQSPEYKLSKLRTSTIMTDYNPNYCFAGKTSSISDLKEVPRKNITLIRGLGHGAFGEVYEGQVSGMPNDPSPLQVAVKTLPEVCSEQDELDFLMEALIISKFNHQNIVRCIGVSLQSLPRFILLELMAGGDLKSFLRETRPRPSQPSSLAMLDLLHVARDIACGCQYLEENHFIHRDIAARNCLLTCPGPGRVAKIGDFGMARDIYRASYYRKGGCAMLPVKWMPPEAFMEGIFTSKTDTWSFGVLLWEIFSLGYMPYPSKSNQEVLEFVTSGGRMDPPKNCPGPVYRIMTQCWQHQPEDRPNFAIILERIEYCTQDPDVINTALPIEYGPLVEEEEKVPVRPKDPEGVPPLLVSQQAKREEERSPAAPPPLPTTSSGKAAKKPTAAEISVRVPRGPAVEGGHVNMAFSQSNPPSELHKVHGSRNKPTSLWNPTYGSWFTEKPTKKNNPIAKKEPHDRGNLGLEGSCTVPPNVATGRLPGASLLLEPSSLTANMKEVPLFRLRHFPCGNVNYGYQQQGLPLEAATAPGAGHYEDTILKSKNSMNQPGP

[11] = biological target: T1, ALK tyrosine kinase receptor; experiment: Inhibition of ALK in human NCI-H3122 cells assessed as downregulation of STAT3 phosphorylation levels at 10 to 500 nM incubated for 24 hrs by western blot analysis; format: cell-based; details: dose 10-500 nM; procedure, shortened: as §1
Target sequence in this assay (Q9UM73 19-1620 limits assumed): as the sequence (Q9UM73 19-1620 limits assumed) above

[12] = biological target: T1, ALK tyrosine kinase receptor; experiment: Inhibition of N-terminal GST tagged human ALK cytoplasmic domain (1058 to 1620 residues) expressed in Sf21 cells by mobility shift assay
Procedure, shortened: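 Wild-type ALK, kinase substrate and ATP at Km were combined with compound in kinase buffer and incubated 10 min at room temperature. Read-out was by mobility shift, and IC50 was derived by curve fitting.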
Target sequence in this assay (Q9UM73 whole entry, the tested form may be a part): as the sequence (Q9UM73 whole entry, the tested form may be a part) above

[13] = Half life in Sprague-Dawley rat at 10 mg/kg, po measured upto 24 hrs by LC-MS/MS analysis; format: ADME, organism-based; details: in vivo; procedure, shortened: as §2
[14] = Volume of distribution at steady state in Sprague-Dawley rat at 1 mg/kg, iv measured upto 24 hrs by LC-MS/MS analysis; format: ADME, organism-based; details: in vivo, read-out: Vdss; procedure, shortened: as §2
[15] = AUC (0 to infinity) in Sprague-Dawley rat at 10 mg/kg, po measured upto 24 hrs by LC-MS/MS analysis; format: ADME, organism-based; set-up: route oral, dose 10 mg/kg, time <=24; details: in vivo; procedure, shortened: as §2
[16] = Toxicity in Balb/c mouse xenografted with human NCI-H3122 cells assessed as change in body weight at 10 to 50 mg/kg/day, po and measured every 3 days for 15 days; format: organism-based; details: in vivo, 360 h, dose 10-50 mg/kg/day, time 15 day
Procedure, shortened: (§3)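 Female BALB/c nude mice, 6−7 weeks old and 18−22 g, were implanted sc with 5 × 10⁶ exponential-phase H3122 cells in 0.1 mL serum- and antibiotic-free medium. At 150−200 mm³ they were randomized (6 per group) and dosed orally once daily at 10, 20 or 50 mg/kg in 10% NMP/90% PEG300, with a vehicle group. Body weight and caliper tumor volume (a × b²/2) were recorded every 3 days. TGI versus vehicle was determined after 15 days.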

NCI-H3122 [17] = experiment: Antitumor activity against human NCI-H3122 cells xenografted in Balb/c nude mouse assessed as tumor growth inhibition administered orally and measured every 3 days for 15 days by vernier caliper method; format: functional, cell-based; details: time 15.0 day; procedure, shortened: as §3
[18] = biological target: T1, ALK tyrosine kinase receptor; experiment: Inhibition of ALK in human NCI-H3122 cells assessed as decrease in STAT3 expression levels at 10 to 500 nM incubated for 24 hrs by western blot analysis; format: cell-based; details: dose 10-500 nM; procedure, shortened: as §1
Target sequence in this assay (Q9UM73 19-1620 limits assumed): as the sequence (Q9UM73 19-1620 limits assumed) above

[19] = biological target: T1, ALK tyrosine kinase receptor; experiment: Inhibition of ALK in human NCI-H3122 cells assessed as decrease in phosphorylation of AKT at 10 to 500 nM incubated for 24 hrs by western blot analysis; format: cell-based; details: dose 10-500 nM; procedure, shortened: as §1
Target sequence in this assay (Q9UM73 19-1620 limits assumed): as above

NCI-H3122 [20] = experiment: Antitumor activity against human NCI-H3122 cells xenografted in Balb/c nude mouse assessed as tumor growth inhibition at 10 mg/kg/day, po and measured 15 days post treatment by vernier caliper method relative to control; format: functional; details: 360 h, time 15 day, read-out: TGI; procedure, shortened: as §3
NCI-H3122 [21] = experiment: Antitumor activity against human NCI-H3122 cells xenografted in Balb/c nude mouse assessed as tumor growth inhibition at 50 mg/kg/day, po and measured 15 days post treatment by vernier caliper method relative to control; format: functional; details: 360 h, time 15 day, read-out: TGI; procedure, shortened: as §3
[22] = Binding affinity to L-cysteine assessed as molecular mass incubated for 8 hrs by LC-MS analysis
Procedure, shortened: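 L-cysteine incubated in water with a 5-fold molar excess of compound (or DMSO) for 8 h at 4 °C; reaction mixtures analysed by LC–MS on an ion trap mass spectrometer to detect adduct mass.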

[23] = biological target: T1, ALK tyrosine kinase receptor; experiment: Inhibition of ALK in human NCI-H3122 cells assessed as downregulation of AKT expression levels at 10 to 500 nM incubated for 24 hrs by western blot analysis; format: cell-based; details: dose 10-500 nM; procedure, shortened: as §1
[24] = Clearance in Sprague-Dawley rat at 1 mg/kg, iv measured upto 24 hrs by LC-MS/MS analysis; format: ADME, organism-based; details: in vivo; procedure, shortened: as §2
[25] = tested on: ALK tyrosine kinase receptor (Homo sapiens), Q9UM73 [L1196M]; details: Sf21, dose 200.0 nM, time 10.0 min
NCI-H3122 [26] = experiment: Antitumor activity against human NCI-H3122 cells xenografted in Balb/c nude mouse assessed as tumor growth inhibition at 20 mg/kg/day, po and measured 15 days post treatment by vernier caliper method relative to control; format: functional; details: 360 h, time 15 day, read-out: TGI; procedure, shortened: as §3

Sequence of ALK tyrosine kinase receptor (Homo sapiens), Q9UM73 [L1196M] (Q9UM73 whole entry L1196M, looked up): as the sequence (Q9UM73 whole entry, the tested form may be a part) above, with L1196M counted along it
Sequence of Fibroblast growth factor receptor 2 (P21802 whole entry): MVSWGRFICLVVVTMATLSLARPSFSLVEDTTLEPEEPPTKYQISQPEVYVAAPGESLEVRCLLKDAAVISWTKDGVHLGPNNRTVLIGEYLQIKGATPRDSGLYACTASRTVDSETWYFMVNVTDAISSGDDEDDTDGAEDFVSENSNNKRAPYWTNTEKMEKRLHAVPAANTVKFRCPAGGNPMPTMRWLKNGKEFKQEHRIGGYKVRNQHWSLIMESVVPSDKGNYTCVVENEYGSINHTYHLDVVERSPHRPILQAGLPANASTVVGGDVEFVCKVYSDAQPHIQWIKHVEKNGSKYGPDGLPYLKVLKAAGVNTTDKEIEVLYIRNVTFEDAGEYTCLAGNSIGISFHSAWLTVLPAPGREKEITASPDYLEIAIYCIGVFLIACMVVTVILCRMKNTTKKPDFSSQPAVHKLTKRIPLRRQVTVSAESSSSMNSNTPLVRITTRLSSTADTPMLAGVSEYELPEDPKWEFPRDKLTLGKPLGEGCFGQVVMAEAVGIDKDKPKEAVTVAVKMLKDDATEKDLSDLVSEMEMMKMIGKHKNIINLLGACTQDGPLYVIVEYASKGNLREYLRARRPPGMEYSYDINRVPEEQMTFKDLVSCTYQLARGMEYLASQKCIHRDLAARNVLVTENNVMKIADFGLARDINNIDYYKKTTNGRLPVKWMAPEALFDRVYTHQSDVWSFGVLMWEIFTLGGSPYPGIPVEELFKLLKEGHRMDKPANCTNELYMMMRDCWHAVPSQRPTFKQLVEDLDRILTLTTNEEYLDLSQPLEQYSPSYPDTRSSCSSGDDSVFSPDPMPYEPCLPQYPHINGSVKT

With `C=CC(=O)NCCCCCCNC(=O)CCN1CCC(c2cc(OC(C)C)c(Nc3ncc(Cl)c(Nc4ccccc4S(=O)(=O)C(C)C)n3)cc2C)CC1` as the compound, how does the inhibition [1] read?
The inhibition was “Active”.

And the IC50 (NCI-H3122 [2])?
Its IC50 is 750 nM.

And the Activity (L02)?
Its Activity is “Non-Toxic”.

What about the inhibition [3] of the same compound?
The inhibition was “Active”.

With `C=CC(=O)NCCOCCOCCOCCNC(=O)CCN1CCC(c2cc(OC(C)C)c(Nc3ncc(Cl)c(Nc4ccccc4S(=O)(=O)C(C)C)n3)cc2C)CC1` as the compound, how does the inhibition [1] read?
The inhibition was “Active”.

What about the IC50 (NCI-H3122 [2]) of the same compound?
Its IC50 is 610 nM.

What about the Activity (L02) of the same compound?
Its Activity is “Non-Toxic”.

What about the inhibition [3] of the same compound?
Its inhibition is “Active”.

Which results are given for `C=CC(=O)NCCOCCNC(=O)CCN1CCC(c2cc(OC(C)C)c(Nc3ncc(Cl)c(Nc4ccccc4S(=O)(=O)C(C)C)n3)cc2C)CC1`?
inhibition [1]: Active; inhibition [4]: Active; Tmax [5]: 2.67 h; bioavailability [6]: 12.1%; IC50 (NCI-H3122 [2]): 150 nM; Cmax [7]: 157 ng/mL; IC50 [8]: > 1000 nM; IC50 [9]: 875 nM; IC50 [10]: 1.4 nM; inhibition [11]: Active; IC50 [12]: 0.5 nM; Activity (L02): Non-Toxic; half-life [13]: 2.89 h; Vd [14]: 2.81 L/kg; inhibition [3]: Active; AUC(0-inf) [15]: 859 ng·h/mL; Activity [16]: Non-Toxic; TGI (NCI-H3122 [17]): Dose-dependent effect; inhibition [18]: Active; inhibition [19]: Active; inhibition in vivo at 10 mg/kg/day (NCI-H3122 [20]): 39.7%; inhibition in vivo at 50 mg/kg/day (NCI-H3122 [21]): 62%; Activity [22]: 891 Da; inhibition [23]: Active; clearance [24]: 17 mL/min/kg; inhibition [25]: Active; inhibition in vivo at 20 mg/kg/day (NCI-H3122 [26]): 49.7%

Which IC50 [12] does the source give for `CCC(=O)NCCOCCNC(=O)CCN1CCC(c2cc(OC(C)C)c(Nc3ncc(Cl)c(Nc4ccccc4S(=O)(=O)C(C)C)n3)cc2C)CC1` here?
The IC50 was 13.2 nM.

Which results are given for `C=CC(=O)NCCOCCOCCNC(=O)CCN1CCC(c2cc(OC(C)C)c(Nc3ncc(Cl)c(Nc4ccccc4S(=O)(=O)C(C)C)n3)cc2C)CC1`?
inhibition [1]: Active; inhibition [3]: Active

Which IC50 (NCI-H3122 [2]) does the source give for `Cc1cc(Nc2ncc(Cl)c(Nc3ccccc3S(=O)(=O)C(C)C)n2)c(OC(C)C)cc1C1CCNCC1` [CERITINIB] here?
The IC50 was 1100 nM.

And the inhibition [25]?
Its inhibition is “Active”.

And the inhibition in vivo at 20 mg/kg/day (NCI-H3122 [26])?
Its inhibition in vivo at 20 mg/kg/day is 34%.

For `C=CC(=O)NCCCCCCCCNC(=O)CCN1CCC(c2cc(OC(C)C)c(Nc3ncc(Cl)c(Nc4ccccc4S(=O)(=O)C(C)C)n3)cc2C)CC1`, which inhibition [1] is on record?
The inhibition was “Active”.

What about the IC50 (NCI-H3122 [2]) of the same compound?
The IC50 was 720 nM.

And the Activity (L02)?
The Activity was “Non-Toxic”.

And the inhibition [3]?
Its inhibition is “Active”.

Which results are given for `C=CC(=O)NCCCNC(=O)CCN1CCC(c2cc(OC(C)C)c(Nc3ncc(Cl)c(Nc4ccccc4S(=O)(=O)C(C)C)n3)cc2C)CC1`?
inhibition [1]: Active; IC50 (NCI-H3122 [2]): 1140 nM; Activity (L02): Non-Toxic; inhibition [3]: Active

For `C=CC(=O)NCCCCNC(=O)CCN1CCC(c2cc(OC(C)C)c(Nc3ncc(Cl)c(Nc4ccccc4S(=O)(=O)C(C)C)n3)cc2C)CC1`, which inhibition [1] is on record?
Its inhibition is “Active”.

What about the inhibition [3] of the same compound?
The inhibition was “Active”.
